Results published in ChEMBL document CHEMBL1649115, “Enhanced susceptibility to antifungal oligopeptides in yeast strains overexpressing ABC multidrug efflux pumps” (Antimicrob Agents Chemother, 2008).
In brackets after ≈: the same amount, converted by molar mass. Residues, ends and D or L forms follow the SMILES beside them.

Columns and labels:
[1] = system: Saccharomyces cerevisiae; assay: Drug uptake in Saccharomyces cerevisiae ADCDR1 expressing Candida albicans CDR1 efflux pump at 200 uM pretreated for 10 mins measured after 60 mins by fluorescamine staining; assay type: ADME, organism-based; conditions: in vivo, 1 h
[2] = system: Saccharomyces cerevisiae; assay: Antifungal activity against Saccharomyces cerevisiae ADCDR1 expressing Candida albicans CDR1 efflux pump in YNPG medium containing 1 mg/ml […] after 24 hrs by microdilution method; assay type: functional; conditions: ADCDR1, 24 h
[3] = system: Saccharomyces cerevisiae; assay: Antifungal activity against Saccharomyces cerevisiae ADCDR2 expressing Candida albicans CDR2 efflux pump in YNPG medium containing 1 mg/ml […] after 24 hrs by microdilution method; assay type: functional; conditions: ADCDR2, 24 h
[4] = system: Saccharomyces cerevisiae; assay: Drug uptake in Saccharomyces cerevisiae AD12345678 at 200 uM pretreated for 10 mins measured after 60 mins by fluorescamine staining; assay type: ADME, organism-based; conditions: in vivo, 1 h
[5] = system: Candida albicans; assay: Antifungal activity against wild type Candida albicans 10261 in RPMI-1640 buffered medium after 24 hrs by microdilution method; assay type: functional; conditions: Candida albicans, 10261, 24 h; read-out: MIC
Summary of the method: (§1)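 C. albicans cells were grown in 2% glucose, 1% yeast extract, 1% Bacto peptone medium before testing. […] CARE-2 fingerprinting confirmed that each pair is a single strain.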

[6] = system: Saccharomyces cerevisiae; assay: Antifungal activity against Saccharomyces cerevisiae ADCDR1 expressing Candida albicans CDR1 efflux pump in YNBG medium containing 1 mg/ml […] after 24 hrs by microdilution method; assay type: functional; conditions: ADCDR1, 24 h
[7] = system: Candida albicans; assay: Antifungal activity against fluconazole resistant Candida albicans isolate Gu5 overexpressing CDR1 and CDR2 in RPMI-1640 buffered medium after 24 hrs by microdilution method; assay type: functional; conditions: isolate Gu5, 24 h
Summary of the method: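 C. albicans cells were grown in 2% glucose, 1% yeast extract, 1% Bacto peptone medium before testing. CARE-2 fingerprinting confirmed that each pair is a single strain.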

[8] = system: Saccharomyces cerevisiae; assay: Antifungal activity against Saccharomyces cerevisiae ADCDR2 expressing Candida albicans CDR2 efflux pump in YNBG medium containing 1 mg/ml […] after 24 hrs by microdilution method; assay type: functional; conditions: ADCDR2, 24 h
[9] = system: Saccharomyces cerevisiae; assay: Antifungal activity against wild type Saccharomyces cerevisiae ATCC 9763 in YNPG medium containing 1 mg/ml […] after 24 hrs by microdilution method; assay type: functional; conditions: ATCC 9763, 24 h
[10] = system: Saccharomyces cerevisiae; assay: Antifungal activity against Saccharomyces cerevisiae ADMDR1 expressing Candida albicans MDR1 efflux pump in YNBG medium containing 1 mg/ml […] after 24 hrs by microdilution method; assay type: functional; conditions: ADMDR1, 24 h
[11] = system: Saccharomyces cerevisiae; assay: Drug extrusion in Saccharomyces cerevisiae ADCDR2 expressing Candida albicans CDR2 efflux pump reenergized with glucose at pH 6.0 assessed as fluorescamine-compound conjugate level after 30 mins; assay type: ADME, organism-based; conditions: in vivo, pH 6, 0.5 h
Summary of the method: (§2)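 Cells de-energized with 2-deoxy-D-glucose were loaded (200 µM, 60 min, pH 4.0), washed, and resuspended at OD660 1.0 in 50 mM phosphate pH 6.0 at 30°C. After 5-min preincubation, 10 mM glucose was added. Supernatants were sampled every 5 min and assayed with fluorescamine. Unloaded, identically treated cells gave the background control.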

[12] = system: Candida albicans; assay: Antifungal activity against fluconazole resistant Candida albicans isolate B4 overexpressing MDR1 in RPMI-1640 buffered medium after 24 hrs by microdilution method; assay type: functional; conditions: Candida albicans, isolate B4, 24 h; read-out: MIC; summary of the method: as §1
[13] = system: Saccharomyces cerevisiae; assay: Antifungal activity against Saccharomyces cerevisiae AD12345678 in YNBG medium containing 1 mg/ml […] after 24 hrs by microdilution method; assay type: functional; conditions: AD12345678, 24 h
[14] = system: Saccharomyces cerevisiae; assay: Antifungal activity against Saccharomyces cerevisiae AD12345678 in YNPG medium containing 1 mg/ml […] after 24 hrs by microdilution method; assay type: functional; conditions: AD12345678, 24 h
[15] = system: Saccharomyces cerevisiae; assay: Antifungal activity against Saccharomyces cerevisiae ADMDR1 expressing Candida albicans MDR1 efflux pump in YNPG medium containing 1 mg/ml […] after 24 hrs by microdilution method; assay type: functional; conditions: ADMDR1, 24 h
[16] = system: Saccharomyces cerevisiae; assay: Drug extrusion in Saccharomyces cerevisiae ADCDR1 expressing Candida albicans CDR1 efflux pump reenergized with glucose at pH 6.0 assessed as fluorescamine-compound conjugate level after 30 mins; assay type: ADME, organism-based; conditions: in vivo, pH 6, 0.5 h; summary of the method: as §2
[17] = system: Saccharomyces cerevisiae; assay: Antifungal activity against wild type Saccharomyces cerevisiae ATCC 9763 in YNBG medium containing 1 mg/ml […] after 24 hrs by microdilution method; assay type: functional; conditions: ATCC 9763, 24 h
[18] = system: Saccharomyces cerevisiae; assay: Drug uptake in Saccharomyces cerevisiae ADMDR1 expressing Candida albicans MDR1 efflux pump at 200 uM pretreated for 10 mins measured after 60 mins by fluorescamine staining; assay type: ADME, organism-based; conditions: in vivo, 1 h
[19] = system: Candida albicans; assay: Antifungal activity against fluconazole sensitive Candida albicans isolate B3 in RPMI-1640 buffered medium after 24 hrs by microdilution method; assay type: functional; conditions: Candida albicans, isolate B3, 24 h; read-out: MIC; summary of the method: as §1
[20] = system: Saccharomyces cerevisiae; assay: Drug uptake in Saccharomyces cerevisiae ADCDR2 expressing Candida albicans CDR2 efflux pump at 200 uM pretreated for 10 mins measured after 60 mins by fluorescamine staining; assay type: ADME, organism-based; conditions: in vivo, 1 h
[21] = system: Candida albicans; assay: Antifungal activity against fluconazole sensitive Candida albicans isolate Gu4 in RPMI-1640 buffered medium after 24 hrs by microdilution method; assay type: functional; conditions: Candida albicans, isolate Gu4, 24 h; read-out: MIC; summary of the method: as §1
[22] = system: Saccharomyces cerevisiae; assay: Drug uptake in Saccharomyces cerevisiae ADMDR1 at 50 uM pretreated for 10 mins measured after 60 mins by fluorescamine staining in presence of fluconazole; conditions: in vivo, 1 h
[23] = system: Saccharomyces cerevisiae; assay: Prodrug stability in Saccharomyces cerevisiae ADCDR2 expressing Candida albicans CDR2 efflux pump assessed as compound cleavage rate measured per mg of protein; assay type: ADME, organism-based; conditions: in vivo
[24] = system: Saccharomyces cerevisiae; assay: Prodrug stability in wild type Saccharomyces cerevisiae ATCC 9763 assessed as compound cleavage rate measured per mg of protein; assay type: ADME, organism-based; conditions: in vivo
[25] = system: Saccharomyces cerevisiae; assay: Prodrug stability in Saccharomyces cerevisiae ADCDR1 expressing Candida albicans CDR1 efflux pump assessed as compound cleavage rate measured per mg of protein; assay type: ADME, organism-based; conditions: in vivo
[26] = system: Saccharomyces cerevisiae; assay: Prodrug stability in Saccharomyces cerevisiae ADMDR1 expressing Candida albicans MDR1 efflux pump assessed as compound cleavage rate measured per mg of protein; assay type: ADME, organism-based; conditions: in vivo
[27] = system: Saccharomyces cerevisiae; assay: Drug uptake in Saccharomyces cerevisiae AD12345678 at 200 uM pretreated for 10 mins measured after 60 mins by fluorescamine staining in presence of fluconazole; assay type: ADME, organism-based; conditions: in vivo, 1 h
[28] = system: Saccharomyces cerevisiae; assay: Prodrug stability in Saccharomyces cerevisiae AD12345678 assessed as compound cleavage rate measured per mg of protein; assay type: ADME, organism-based; conditions: in vivo
[29] = system: Candida albicans; assay: Prodrug stability in fluconazole sensitive Candida albicans isolate B3 assessed as compound cleavage rate measured per mg of protein; assay type: ADME, organism-based; conditions: in vivo
[30] = system: Saccharomyces cerevisiae; assay: Drug uptake in Saccharomyces cerevisiae ADCDR1 at 200 uM pretreated for 10 mins measured after 60 mins by fluorescamine staining in presence of fluconazole; assay type: ADME, organism-based; conditions: in vivo, 1 h
[31] = system: Saccharomyces cerevisiae; assay: Drug uptake in Saccharomyces cerevisiae ADCDR2 at 200 uM pretreated for 10 mins measured after 60 mins by fluorescamine staining in presence of fluconazole; assay type: ADME, organism-based; conditions: in vivo, 1 h
[32] = system: Candida albicans; assay: Prodrug stability in fluconazole sensitive Candida albicans isolate Gu4 assessed as compound cleavage rate measured per mg of protein; assay type: ADME, organism-based; conditions: in vivo
Summary of the method: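 Oligopeptides were incubated with cell extracts of the yeast cells, and their hydrolytic enzymes cleaved them. The amino acids released were quantified by the Cd-ninhydrin method.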

[33] = system: Candida albicans; assay: Prodrug stability in wild type Candida albicans 10261 assessed as compound cleavage rate measured per mg of protein; assay type: ADME, organism-based; conditions: in vivo

Molecule N[C@H]1CCC[C@H]1C(=O)O has a Drug uptake [1] of 2.11 nmol/min/mg, an MIC [2] of 256 µg/mL (≈ 1980 µM) and an MIC [3] of 256 µg/mL (≈ 1980 µM). For the same molecule, the Drug uptake [4] was 1.63 nmol/min/mg, the MIC [5] was 1 µg/mL (≈ 7.74 µM) and the MIC [6] was 16 µg/mL (≈ 124 µM). The MIC [7] was 4 µg/mL (≈ 31 µM), the MIC [8] was 16 µg/mL (≈ 124 µM) and the MIC [9] was 64 µg/mL (≈ 496 µM). It also gave an MIC [10] of 16 µg/mL (≈ 124 µM), an Activity [11] of 5 µM and an MIC [12] of 8 µg/mL (≈ 61.9 µM). The MIC [13] was 8 µg/mL (≈ 61.9 µM), the MIC [14] was 128 µg/mL (≈ 991 µM) and the MIC [15] was 256 µg/mL (≈ 1980 µM). The Activity [16] was 5 µM, the MIC [17] was 4 µg/mL (≈ 31 µM) and the Drug uptake [18] was 1.67 nmol/min/mg. For the same molecule, the MIC [19] was 2 µg/mL (≈ 15.5 µM), the Drug uptake [20] was 1.85 nmol/min/mg and the MIC [21] was 1 µg/mL (≈ 7.74 µM).

In the case of CC(C)C[C@H](NC(=O)[C@@H](N)COCCN)C(=O)NCC(=O)O, the Drug uptake [1] is reported as 1.42 nmol/min/mg, the Drug uptake [4] is reported as 0.69 nmol/min/mg and the Drug uptake [22] is reported as 0.85 nmol/min/mg. The Stability [23] was 14 nmol/min, the Stability [24] was 14 nmol/min and the Stability [25] was 14 nmol/min. It also gave a Stability [26] of 14 nmol/min, a Drug uptake [27] of 0.7 nmol/min/mg and a Stability [28] of 14 nmol/min. The Stability [29] was 20 nmol/min, the Drug uptake [18] was 0.87 nmol/min/mg and the Drug uptake [20] was 1.31 nmol/min/mg. It also gave a Drug uptake [30] of 1.32 nmol/min/mg, a Drug uptake [31] of 1.26 nmol/min/mg and a Stability [32] of 20 nmol/min. The Stability [33] was 20 nmol/min.

Work on C[C@H](N)C(=O)N[C@@H](C)C(=O)O (H-Ala-Ala-OH) yielded a Drug uptake [1] of 4.46 nmol/min/mg, a Drug uptake [4] of 2.58 nmol/min/mg and a Drug uptake [22] of 2.61 nmol/min/mg. The Drug uptake [27] was 2.55 nmol/min/mg, the Drug uptake [18] was 2.59 nmol/min/mg and the Drug uptake [20] was 4.08 nmol/min/mg. It also gave a Drug uptake [30] of 4.2 nmol/min/mg and a Drug uptake [31] of 3.94 nmol/min/mg.
